The IC50 is the concentration that gives 50% inhibition.

Cannabinoid receptor 2, sequence (P34972 whole entry): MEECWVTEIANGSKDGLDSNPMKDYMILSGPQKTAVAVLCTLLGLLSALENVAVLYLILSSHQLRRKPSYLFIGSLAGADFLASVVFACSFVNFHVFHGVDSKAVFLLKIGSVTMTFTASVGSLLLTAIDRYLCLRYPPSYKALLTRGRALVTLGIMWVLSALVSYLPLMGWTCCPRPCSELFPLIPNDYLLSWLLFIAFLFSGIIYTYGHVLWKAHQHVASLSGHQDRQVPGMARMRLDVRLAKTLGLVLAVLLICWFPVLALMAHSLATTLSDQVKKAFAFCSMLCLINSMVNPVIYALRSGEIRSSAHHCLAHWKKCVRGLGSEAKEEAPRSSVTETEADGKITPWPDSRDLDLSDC
Cannabinoid receptor 1, sequence (P20272 whole entry): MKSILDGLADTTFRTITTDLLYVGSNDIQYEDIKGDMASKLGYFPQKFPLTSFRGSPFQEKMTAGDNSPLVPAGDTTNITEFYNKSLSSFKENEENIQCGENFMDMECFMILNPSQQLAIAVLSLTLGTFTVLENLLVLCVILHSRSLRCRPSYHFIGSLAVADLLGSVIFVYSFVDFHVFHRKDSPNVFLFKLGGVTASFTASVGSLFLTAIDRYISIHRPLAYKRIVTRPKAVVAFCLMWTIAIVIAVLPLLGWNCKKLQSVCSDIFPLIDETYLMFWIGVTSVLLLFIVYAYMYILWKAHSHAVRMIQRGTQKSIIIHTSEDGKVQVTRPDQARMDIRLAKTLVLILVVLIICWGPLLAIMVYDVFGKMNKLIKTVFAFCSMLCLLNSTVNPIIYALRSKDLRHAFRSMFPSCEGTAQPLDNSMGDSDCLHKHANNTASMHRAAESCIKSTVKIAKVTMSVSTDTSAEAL

Test system in one test: not listed separately
Kind of test: Selectivity for Sprague-Dawley rat CB1 receptor over human recombinant CB2 receptor. Summed up:
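Selectivity is the ratio of the hCB2 IC50 to the rCB1 IC50. The hCB2 IC50 came from CHO-K1 membrane displacement of [3H]WIN55,212-2, and the rCB1 IC50 from rat cerebellar membrane binding. Both binding assays ran 1 h at 30 °C with filtration and scintillation counting.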
Consider `CC(NC(=O)c1nn(-c2ccccc2Cl)c(-c2ccc(Cl)cc2)c1Cn1cncn1)c1ccc(Br)cc1` (stereo unspecified), for which the Ratio IC50 was found to be 1950.

As to `O=C(NC1(c2ccc(Cl)cc2)CC1)c1nn(-c2ccccc2Cl)c(-c2ccc(Br)cc2)c1Cn1cncn1`, the Ratio IC50 was determined as 1510.

In the case of `O=C(c1nn(-c2ccccc2Cl)c(-c2ccc(Br)cc2)c1Cn1cncn1)N1CCN(c2cccc(Cl)c2Cl)CC1`, the Ratio IC50 stood at 262. On to `CC(NC(=O)c1nn(-c2ccccc2Cl)c(-c2ccc(Cl)cc2)c1Cn1cncn1)c1ccc(Cl)cc1Cl` (stereo unspecified), for which the Ratio IC50 worked out at 1660. Same read-out and setting: the result for `O=C(NC1CCCCC1)c1nn(-c2ccccc2Cl)c(-c2ccc(Br)cc2)c1Cn1cncn1` reads 2540.

Regarding `Cc1cccc(N2CCN(C(=O)c3nn(-c4ccccc4Cl)c(-c4ccc(Br)cc4)c3Cn3cncn3)CC2)c1C`, the Ratio IC50 worked out at 264.

A further test concerns the target Cannabinoid receptor 2 (Homo sapiens, UniProt P34972). Kind of test: Displacement of [3H]WIN-55212-2 from human recombinant CB2 receptor expressed in CHO-K1 cell membrane. The test is classed as cell membranes. Summed up:
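CB2 membranes were from CHO K-1 cells transfected with human CB2, prepared in TME buffer (pH 7.4) and incubated with 3 nM [3H]WIN55,212-2 in TME plus 0.5% fatty-acid-free BSA for 1 h at 30 °C. Bound label was filtered on PEI-soaked GF/B, washed with ice-cold buffer containing 0.1% BSA, and counted by scintillation. IC50 values are from single determinations.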
A general note: Loss of bound radioactivity is the signal in a displacement assay; it reports binding, not function.
Consider `CC(NC(=O)c1nn(-c2ccccc2Cl)c(-c2ccc(Cl)cc2)c1Cn1cncn1)c1ccc(Br)cc1` (stereo unspecified), for which the IC50 was 3510 nM. Turning to `O=C(NC1(c2ccc(Cl)cc2)CC1)c1nn(-c2ccccc2Cl)c(-c2ccc(Br)cc2)c1Cn1cncn1`, the IC50 worked out at 2570 nM.

On to `O=C(c1nn(-c2ccccc2Cl)c(-c2ccc(Br)cc2)c1Cn1cncn1)N1CCN(c2cccc(Cl)c2Cl)CC1`, for which the IC50 was determined as 582 nM. Consider `CC(NC(=O)c1nn(-c2ccccc2Cl)c(-c2ccc(Cl)cc2)c1Cn1cncn1)c1ccc(Cl)cc1Cl` (stereo unspecified), for which the IC50 amounted to 3330 nM. On the same count and under the same terms, the result for `O=C(NC1CCCCC1)c1nn(-c2ccccc2Cl)c(-c2ccc(Br)cc2)c1Cn1cncn1` reads 4060 nM; that for `Cc1cccc(N2CCN(C(=O)c3nn(-c4ccccc4Cl)c(-c4ccc(Br)cc4)c3Cn3cncn3)CC2)c1C`, 547 nM.

A further test deals with Cannabinoid receptor 1 (Rattus norvegicus, UniProt P20272). Kind of test: Displacement of [3H]CP-55940 from CB1 receptor in Sprague-Dawley rat cerebellar membrane. Further details: species or system Cerebellum. In a few lines:
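Membranes came from cerebella of male Sprague Dawley rats (200–300 g), homogenized in TME buffer (50 mM Tris–HCl, 1 mM EDTA, 3 mM MgCl2, pH 7.4) and spun at 48,000g for 30 min at 4 °C. They were incubated 1 h at 30 °C in TME with 0.5% fatty-acid-free BSA, then filtered on PEI-soaked GF/B, washed and counted by scintillation. IC50 values are from single determinations.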
For `CC(NC(=O)c1nn(-c2ccccc2Cl)c(-c2ccc(Cl)cc2)c1Cn1cncn1)c1ccc(Br)cc1` (stereo unspecified), the IC50 amounted to 1.8 nM. Still for that read-out and setting: the value for `O=C(NN1CCCCC1)c1nn(-c2ccccc2Cl)c(-c2ccc(Br)cc2)c1Cn1cncn1` was 5.23 nM. The same measure, in the same setting: the result for `O=C(c1nn(-c2ccc(Cl)cc2Cl)c(-c2ccc(Cl)cc2)c1Cn1cncn1)N1CCN(c2ncccn2)CC1` reads 56 nM; that for `CC(NC(=O)c1nn(-c2ccc(Cl)cc2Cl)c(-c2ccc(Cl)cc2)c1Cn1cncn1)c1ccc(Br)cc1` (stereo unspecified), 2.6 nM. For `CC(C)(C)NC(=O)c1nn(-c2ccc(Cl)cc2Cl)c(-c2ccc(Br)cc2)c1Cn1cncn1`, the IC50 stood at 2.9 nM. On the same count and under the same terms, the result for `O=C(NC1CCCC1)c1nn(-c2ccc(Cl)cc2Cl)c(-c2ccc(Cl)cc2)c1Cn1cncn1` reads 6.9 nM; that for `O=C(NC1CCCCCC1)c1nn(-c2ccccc2Cl)c(-c2ccc(Br)cc2)c1Cn1cncn1`, 2.7 nM. The same measure, in the same setting: the value for `O=C(c1nn(-c2ccccc2Cl)c(-c2ccc(Cl)cc2)c1Cn1cncn1)N1CCN(c2cccc(Cl)c2)CC1` was 4.08 nM; that for `O=C(NC1(c2ccc(Cl)cc2)CC1)c1nn(-c2ccccc2Cl)c(-c2ccc(Br)cc2)c1Cn1cncn1` was 1.7 nM. Still for that read-out and setting: the result for `CCC(C)(C)NC(=O)c1nn(-c2ccccc2Cl)c(-c2ccc(Br)cc2)c1Cn1cncn1` reads 8.99 nM.

Regarding `O=C(c1nn(-c2ccccc2Cl)c(-c2ccc(Br)cc2)c1Cn1cncn1)N1CCN(c2cccc(Cl)c2Cl)CC1`, the IC50 was found to be 2.22 nM. For the compound `CC(NC(=O)c1nn(-c2ccc(Cl)cc2Cl)c(-c2ccc(Cl)cc2)c1Cn1cncn1)c1ccc(Cl)cc1Cl` (stereo unspecified), the 50% inhibitory concentration (IC50) was 2.6 nM. Still for that read-out and setting: the result for `CN1CCN(C(=O)c2nn(-c3ccccc3Cl)c(-c3ccc(Br)cc3)c2Cn2cncn2)CC1` reads 901 nM; that for `O=C(NCc1ccccc1)c1nn(-c2ccccc2Cl)c(-c2ccc(Cl)cc2)c1Cn1cncn1`, 14.1 nM. `O=C(NC1(c2ccccc2)CC1)c1nn(-c2ccc(Cl)cc2Cl)c(-c2ccc(Cl)cc2)c1Cn1cncn1` came in with a half-inhibitory concentration (IC50) of 5.1 nM.

Compound `O=C(NCc1ccccc1)c1nn(-c2ccc(Cl)cc2Cl)c(-c2ccc(Cl)cc2)c1Cn1cncn1` registered an IC50 of 19.2 nM. On the same count and under the same terms, the value for `O=C(NCc1ccccc1)c1nn(-c2ccc(Cl)cc2Cl)c(-c2ccc(Br)cc2)c1Cn1cncn1` was 13 nM; that for `O=C(NNC(=O)C1CCCCC1)c1nn(-c2ccc(Cl)cc2Cl)c(-c2ccc(Cl)cc2)c1Cn1cncn1` was 189 nM.

On to `O=C(NC1(C(F)(F)F)CCC1)c1nn(-c2ccc(Cl)cc2Cl)c(-c2ccc(Cl)cc2)c1Cn1cncn1`, for which the IC50 is 4.67 nM.

The compound `CC(NC(=O)c1nn(-c2ccccc2Cl)c(-c2ccc(Cl)cc2)c1Cn1cncn1)c1ccc(Cl)cc1Cl` (stereo unspecified) returned an IC50 of 2 nM. The same measure, in the same setting: the value for `O=C(NC1CCCCCC1)c1nn(-c2ccc(Cl)cc2Cl)c(-c2ccc(Br)cc2)c1Cn1cncn1` was 8.49 nM; that for `O=C(c1nn(-c2ccc(Cl)cc2Cl)c(-c2ccc(Cl)cc2)c1Cn1cncn1)N1CCN(c2ccccc2)CC1` was 8.88 nM; that for `O=C(NCC1CCCCC1)c1nn(-c2ccccc2Cl)c(-c2ccc(Cl)cc2)c1Cn1cncn1` was 12.2 nM.

As for `O=C(NCC1CCCCC1)c1nn(-c2ccc(Cl)cc2Cl)c(-c2ccc(Br)cc2)c1Cn1cncn1`, the IC50 amounted to 20.5 nM. Same read-out and setting: the result for `O=C(NC1CCCCC1)c1nn(-c2ccccc2Cl)c(-c2ccc(Br)cc2)c1Cn1cncn1` reads 1.6 nM.

Consider `CN1CCN(C(=O)c2nn(-c3ccc(Cl)cc3Cl)c(-c3ccc(Cl)cc3)c2Cn2cncn2)CC1`, for which the IC50 was 1420 nM. Compound `C[C@H]1CC[C@H](NC(=O)c2nn(-c3ccc(Cl)cc3Cl)c(-c3ccc(Cl)cc3)c2Cn2cncn2)CC1` gave an IC50 of 14.2 nM. `Cc1cccc(N2CCN(C(=O)c3nn(-c4ccccc4Cl)c(-c4ccc(Br)cc4)c3Cn3cncn3)CC2)c1C` displayed an IC50 of 2.07 nM. Still for that read-out and setting: the value for `CC(NC(=O)c1nn(-c2ccc(Cl)cc2Cl)c(-c2ccc(Cl)cc2)c1Cn1cncn1)C(C)(C)C` (stereo unspecified) was 8.44 nM; that for `O=C(NC1CCCCCC1)c1nn(-c2ccc(Cl)cc2Cl)c(-c2ccc(Cl)cc2)c1Cn1cncn1` was 11.2 nM. On the same count and under the same terms, the result for `CC(C)(NC(=O)c1nn(-c2ccccc2Cl)c(-c2ccc(Cl)cc2)c1Cn1cncn1)c1ccc(Cl)cc1` reads 7.7 nM.

In turn, `C[C@@H]1CCCC[C@@H]1NC(=O)c1nn(-c2ccc(Cl)cc2Cl)c(-c2ccc(Cl)cc2)c1Cn1cncn1` (single isomer, unassigned) gave an IC50 of 18.3 nM. In turn, `CCC(C)(C)NC(=O)c1nn(-c2ccc(Cl)cc2Cl)c(-c2ccc(Cl)cc2)c1Cn1cncn1` returned an IC50 of 3.01 nM.

Consider `CCC(C)(C)NC(=O)c1nn(-c2ccc(Cl)cc2Cl)c(-c2ccc(Br)cc2)c1Cn1cncn1`, for which the IC50 is 3.67 nM. Same read-out and setting: the value for `CCN1CCN(C(=O)c2nn(-c3ccccc3Cl)c(-c3ccc(Br)cc3)c2Cn2cncn2)CC1` was 303 nM; that for `O=C(NC1(c2ccc(Cl)cc2)CC1)c1nn(-c2ccccc2Cl)c(-c2ccc(Cl)cc2)c1Cn1cncn1` was 9.03 nM. On the same count and under the same terms, the value for `O=C(NN1CCCCCC1)c1nn(-c2ccc(Cl)cc2Cl)c(-c2ccc(Br)cc2)c1Cn1cncn1` was 8.23 nM; that for `Cc1cccc(N2CCN(C(=O)c3nn(-c4ccc(Cl)cc4Cl)c(-c4ccc(Br)cc4)c3Cn3cncn3)CC2)c1C` was 3.8 nM. The compound `CC(NC(=O)c1nn(-c2ccccc2Cl)c(-c2ccc(Cl)cc2)c1Cn1cncn1)C(C)(C)C` (stereo unspecified) came in with an IC50 of 6.22 nM. With `O=C(NCc1ccccn1)c1nn(-c2ccccc2Cl)c(-c2ccc(Br)cc2)c1Cn1cncn1`, the IC50 was found to be 63.4 nM.

On to `CC(C)(NC(=O)c1nn(-c2ccc(Cl)cc2Cl)c(-c2ccc(Cl)cc2)c1Cn1cncn1)c1ccccc1`, for which the IC50 was 7.4 nM. The same measure, in the same setting: the value for `CCN1CCN(C(=O)c2nn(-c3ccccc3Cl)c(-c3ccc(Cl)cc3)c2Cn2cncn2)CC1` was 1050 nM; that for `O=C(NC1(c2ccccc2)CC1)c1nn(-c2ccc(Cl)cc2Cl)c(-c2ccc(Br)cc2)c1Cn1cncn1` was 7.86 nM; that for `O=C(c1nn(-c2ccccc2Cl)c(-c2ccc(Br)cc2)c1Cn1cncn1)N1CCN(c2ncccn2)CC1` was 22.3 nM.

`O=C(NNC(=O)C1(C(F)(F)F)CC1)c1nn(-c2ccc(Cl)cc2Cl)c(-c2ccc(Cl)cc2)c1Cn1cncn1` returned a half-maximal inhibitory concentration (IC50) of 126 nM. The same measure, in the same setting: the result for `O=C(c1nn(-c2ccc(Cl)cc2Cl)c(-c2ccc(Cl)cc2)c1Cn1cncn1)N1CCN(c2cccc(Cl)c2)CC1` reads 7.33 nM; that for `O=C(NC1(C(F)(F)F)CC1)c1nn(-c2ccccc2Cl)c(-c2ccc(Br)cc2)c1Cn1cncn1`, 9.15 nM; that for `CC(NC(=O)c1nn(-c2ccccc2Cl)c(-c2ccc(Br)cc2)c1Cn1cncn1)C(C)(C)C` (stereo unspecified), 6 nM. The same measure, in the same setting: the result for `C[C@H]1CCCC[C@@H]1NC(=O)c1nn(-c2ccc(Cl)cc2Cl)c(-c2ccc(Cl)cc2)c1Cn1cncn1` reads 12.9 nM; that for `CN1CCN(C(=O)c2nn(-c3ccccc3Cl)c(-c3ccc(Cl)cc3)c2Cn2cncn2)CC1`, 961 nM; that for `O=C(NCC1CCCCC1)c1nn(-c2ccc(Cl)cc2Cl)c(-c2ccc(Cl)cc2)c1Cn1cncn1`, 22.8 nM. With `CC(C)(C)NC(=O)c1nn(-c2ccc(Cl)cc2Cl)c(-c2ccc(Cl)cc2)c1Cn1cncn1`, the half-inhibitory concentration (IC50) turned out to be 4.9 nM. Still for that read-out and setting: the result for `O=C(NC1CCCCCC1)c1nn(-c2ccccc2Cl)c(-c2ccc(Cl)cc2)c1Cn1cncn1` reads 9.7 nM. In turn, `O=C(NC1(C(F)(F)F)CC1)c1nn(-c2ccc(Cl)cc2Cl)c(-c2ccc(Br)cc2)c1Cn1cncn1` showed an IC50 of 3.31 nM.

In turn, `O=C(c1nn(-c2ccc(Cl)cc2Cl)c(-c2ccc(Br)cc2)c1Cn1cncn1)N1CCN(c2cccc(Cl)c2)CC1` came in with a 50% inhibitory concentration (IC50) of 7.22 nM.

In the case of `O=C(c1nn(-c2ccccc2Cl)c(-c2ccc(Br)cc2)c1Cn1cncn1)N1CCN(c2ccccc2)CC1`, the IC50 was found to be 8.01 nM. On the same count and under the same terms, the value for `O=C(NC1(C(F)(F)F)CC1)c1nn(-c2ccccc2Cl)c(-c2ccc(Cl)cc2)c1Cn1cncn1` was 4.75 nM; that for `CC(C)(C)NC(=O)c1nn(-c2ccccc2Cl)c(-c2ccc(Br)cc2)c1Cn1cncn1` was 7.9 nM; that for `CCN1CCCC1CNC(=O)c1nn(-c2ccc(Cl)cc2Cl)c(-c2ccc(Cl)cc2)c1Cn1cncn1` (stereo unspecified) was 4020 nM. Consider `O=C(c1nn(-c2ccc(Cl)cc2Cl)c(-c2ccc(Br)cc2)c1Cn1cncn1)N1CCN(c2ccccc2)CC1`, for which the IC50 was 12.5 nM. In turn, `CCN1CCN(C(=O)c2nn(-c3ccc(Cl)cc3Cl)c(-c3ccc(Br)cc3)c2Cn2cncn2)CC1` returned a concentration for half-maximal inhibition (IC50) of 285 nM. `O=C(NC1(C(F)(F)F)CCC1)c1nn(-c2ccc(Cl)cc2Cl)c(-c2ccc(Br)cc2)c1Cn1cncn1` gave a half-inhibitory concentration (IC50) of 3.87 nM. Still for that read-out and setting: the value for `O=C(NC1(C(F)(F)F)CCC1)c1nn(-c2ccccc2Cl)c(-c2ccc(Br)cc2)c1Cn1cncn1` was 7.48 nM. Still for that read-out and setting: the value for `C[C@H]1CC[C@@H](NC(=O)c2nn(-c3ccc(Cl)cc3Cl)c(-c3ccc(Cl)cc3)c2Cn2cncn2)CC1` was 17.1 nM.
